Bioassay records deposited in PubChem BioAssay by several laboratories.
E-sel TNF inh: E-selectin induction blockers in HUVEC – imaging, immunofluorescence, high content, primary screen | actives 0.71% (n = 120,000) | inhibition, % at 2 µM | AID 1246, 2008 | HUVEC TNFa-induced E-selectin immunofluorescence;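 active means inhibition above the batch mean plus 3 SD, and confirmed as a hit on visual image review, cut at about 43% in these data; inconclusive means passes the inhibition cutoff but fails visual image review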
zVAD death inh: inhibitors of zVAD-triggered necroptosis, primary screen, L929 cells. viability rescue, % at 10 µM. actives 0.38% (n = 220,000). AID 1377, 2008. L929 zVAD necroptosis rescue, ATP luminescence, 24 h; with zVAD 60 µM;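 active means activation, scaled between plate controls, above about 75%, limit read from the data; inactive means activation under that limit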
MDM2 E3 inh: MDM2-luciferase reporter signal enhancers, primary screen, MDM2 E3 ligase inhibitor project, cell-based, luminescence, 1536-well; E3 ubiquitin-protein ligase Mdm2 (Homo sapiens), Q00987; cell-based MDM2 ubiquitination luciferase reporter, 2 h; 0 = plate control, 100 = twice control, blank-subtracted; signal enhancement, % at 5 µM; actives 0.11% (n = 210,000); AID 1230, 2008;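 active means signal enhancement of 30% or more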;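 further: luminescence tracks abundance of the self-degrading MDM2-luciferase fusion protein; higher signal means inhibition of MDM2 E3 ligase activity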
Target sequence (Q00987 whole entry, looked up, the tested form may be a part): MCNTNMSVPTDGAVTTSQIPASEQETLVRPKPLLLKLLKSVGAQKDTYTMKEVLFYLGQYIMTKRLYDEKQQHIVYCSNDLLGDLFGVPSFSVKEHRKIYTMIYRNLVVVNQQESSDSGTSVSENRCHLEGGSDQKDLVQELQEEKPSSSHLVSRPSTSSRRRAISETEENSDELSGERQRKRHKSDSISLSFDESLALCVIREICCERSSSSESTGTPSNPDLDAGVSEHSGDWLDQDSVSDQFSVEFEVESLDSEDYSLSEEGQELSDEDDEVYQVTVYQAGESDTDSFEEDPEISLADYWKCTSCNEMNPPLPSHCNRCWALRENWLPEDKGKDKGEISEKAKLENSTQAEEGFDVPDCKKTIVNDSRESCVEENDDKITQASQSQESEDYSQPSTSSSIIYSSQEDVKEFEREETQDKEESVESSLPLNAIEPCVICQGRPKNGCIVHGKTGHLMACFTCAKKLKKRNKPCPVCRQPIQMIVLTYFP
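Test system: mammalian cells stably expressing self-ubiquitinating, self-degrading MDM2 E3–luciferase fusion; Amount: 2000 cells in each well; Medium: DMEM; Schedule: 4 h settle plus 2 h compound, 37 °C; Technique: SteadyLite luciferase luminescence after 15 min room-temperature reagent incubation; Benchmarks: plate control and blank wells.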
TNF necrop inh: inhibitors of TNF-alpha triggered necroptosis, primary screen, cell-based, Jurkat FADD-/-, single concentration | Jurkat FADD-/- TNF necroptosis rescue, ATP luminescence, 24 h; 0 = TNF only, 100 = no-TNF cells | activation (protection from cell death), % at 10 µM | actives 0.068% (n = 220,000);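 active means activation, meaning protection from cell death, of at least 50% relative to plate controls; inactive means activation below 50%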;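 further: necroptosis triggered by 40 ng/mL TNF-alpha added together with compound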
HSV replic up: enhancers of HSV replication in host cells, fold increase, host cell viability. HSV replication augmentation in cells. maximum fold increase. actives 0.005% (n = 220,000); in the data active means maximum fold increase above about 1.5; inconclusive means no clear call, values can overlap the other calls; tested in PC3 cells
zVAD death conf: inhibitors of zVAD-triggered necroptosis in L929, confirmation, L929 cells, duplicate runs; activation (protection from necroptosis), % at 10 µM; shares compounds with zVAD death inh; L929 zVAD-induced necroptosis rescue, ATP luminescence, 24 h; actives 16% (n = 760);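 active means mean protection from necroptosis of at least 50% over duplicate tests; inactive means mean protection below 50%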
Numbers stand for hits; – = inactive; ? = inconclusive; · = no result given. Shown are actives, neighbours in structure and some others; about 0.89% of the full set was active somewhere.

SMILES	E-sel TNF inh	zVAD death inh	MDM2 E3 inh	TNF necrop inh	HSV replic up	zVAD death conf
O=C(Nc1ccc(Cl)c(Cl)c1)N1N=CCC1c1ccccc1 (configuration not stated)	–	79	–	97	–	–
COC(C(=O)Nc1ccc(F)cc1F)c1ccccc1 (configuration not stated)	–	83	–	97	–	–
CN1C(=O)S/C(=C/c2ccccc2OCc2ccc(C(=O)O)cc2)C1=O	–	–	–	–	–	·
COc1cc(-c2cc(=O)c3c(O)c(OC)c(OC)cc3o2)cc(OC)c1O	·	77	–	–	–	–
CCOc1cc(/C=C2/SC(=S)NC2=O)ccc1OC(=O)c1ccco1	–	79	–	–	4.6	–
Oc1[nH]c2ccccc2c1/C=N/c1nccs1	–	76	–	–	·	–
Cc1ccc(O)c(N=Cc2sc3ccccc3c2Cl)c1	·	–	–	–	–	·
Cc1cccnc1NC(=O)Nc1ccc(F)cc1	–	82	–	–	–	–
O=C(NC(=S)Nc1ccccc1O)c1ccc(-c2ccc(Cl)cc2)o1	–	–	–	–	–	·
COc1cc(/C=C2/SC(=S)N(C)C2=O)ccc1OC(=O)c1ccco1	–	–	–	–	?	·
CC1CCc2nc(NC(=O)C3CC3)sc2C1 (configuration not stated)	–	78	–	–	–	–
COc1ccc(-c2cc(=O)c3c(O)c(OC)c(O)cc3o2)cc1	·	–	–	–	–	·
Cc1nc([N+](=O)[O-])c(C(=O)OCc2ccc(C#N)cc2)n1C	·	–	–	–	–	·
O=C(Nc1ccccc1)N1N=CCC1c1ccccc1 (configuration not stated)	·	85	–	95	–	–
Cn1c(=O)cc(SCC(=O)Nc2ccccn2)c2ccccc21	·	81	–	–	–	–
CCCCN(CC)S(=O)(=O)c1ccc2c(c1)n(C)c(=O)c(=O)n2C	·	–	–	–	–	·
O=C(Nc1cccc(Cl)c1)c1cc(F)cc2c1OCOC2	·	–	–	–	–	·
O=C(CO/N=C/c1ccccc1OC(F)F)NCc1ccco1	·	–	·	–	–	·
CC(NCc1ccc(S(N)(=O)=O)cc1)C(=O)Nc1ccc([N+](=O)[O-])cc1Cl (configuration not stated)	·	–	–	–	–	·
NC(=NC(=O)c1ccc(Cl)cc1)N1N=CCC1c1ccccc1 (configuration not stated)	·	–	–	–	–	·
N#Cc1cccnc1N1CCN(C(=O)COCC(=O)O)CC1	·	–	–	–	–	·
CCOc1ccc(NC(=O)NC23CC4CC(CC(C4)C2)C3)cc1	–	88	–	–	–	–
Cc1cn(-c2cc(C(=O)Nc3ccc(C)c(NC(=O)N4CCNC4=O)c3)cc(C(F)(F)F)c2)cn1	·	79	–	–	–	51
O=C(NNC(=O)c1ccc(NC(=O)c2ccccc2)cc1)Nc1ccccc1	–	76	–	–	–	–
Oc1ccccc1N=Cc1c(O)ccc2oc3c(c12)CCCC3	·	75	–	–	–	–
SMILES	E-sel TNF inh	zVAD death inh	MDM2 E3 inh	TNF necrop inh	HSV replic up	zVAD death conf
O=c1cc(N2CCN(c3ccccc3)CC2)[nH]c(=O)n1C1CCCCC1	·	81	–	–	–	–
COC(=O)C1=C[C@@H](C(=O)OC)[C@@H]2C3=C(C(=O)C2(C)C)[C@H](C)n2c(=O)n(-c4ccccc4)c(=O)n2[C@@H]3C1	·	·	·	·	–	·
CCOC(=O)c1c(C)[nH]c(O)c1C=Nc1ccccc1	–	87	–	–	–	–
c1csc(C(c2nnnn2C2CCCC2)N2CCOCC2)c1 (configuration not stated)	–	–	–	–	–	·
CN(C)C=Nc1ncc2c3ccccc3n(CCN(C)C)c2c1C#N	·	91	–	–	–	–
O=C(Nc1ccc(F)cc1)Nc1ccc(Cl)cn1	–	76	–	–	–	–
Oc1ccc(-c2[nH]ncc2-c2cnn(-c3ccccc3)c2)c(O)c1	·	79	–	–	–	–
O=c1cc(N2CCN(c3cccc(Cl)c3)CC2)[nH]c(=O)n1C1CCCCC1	·	81	–	–	–	–
COc1cc(C(=O)N[C@H](C(=O)Nc2nnc(C3CC3)s2)C(C)C)cc(OC)c1OC	·	–	–	–	–	·
O=C(NCc1ccccc1)NC1CCS(=O)(=O)C1 (configuration not stated)	–	–	–	–	–	·
Cn1nc(N)c2c(-c3ccc(Cl)cc3)c(C#N)c(N)nc21	–	81	–	–	–	–
C=C1CCC(C)C(C)(CCC2=CCOC2=O)C/C=C\C=C/1C(=O)O (configuration not stated)	·	–	–	–	–	·
CCN(CC)CCn1c2ccccc2c2cnc(N)c(C#N)c21	–	75	–	–	–	70
Oc1ccccc1N=Cc1sc2ccccc2c1Cl	–	86	–	–	–	–
Cc1cc(C)cc(NC(=S)N2CCC(NC(=O)c3ccccc3C)CC2)c1	–	–	–	–	–	·
COc1ccc(CN(C)CC(=O)Nc2ccc(Cl)cc2F)c(OC)c1	·	–	–	–	–	·
CCCc1cc(=O)[nH]c(SCC(=O)c2ccc3c(c2)NC(=O)CO3)n1	·	–	–	–	–	·
Cc1cc2ncn(/N=C/c3cccnc3)c2cc1C	·	76	–	–	–	–
NNc1ccc(Cc2ccc(Cl)cc2Cl)nn1	–	–	–	–	–	·
O=C(Oc1c(-c2ccccc2)oc2ccccc2c1=O)c1ccccc1	–	79	–	–	·	–
Cc1cnc(NC(=O)Nc2ccc(Cl)cc2)s1	·	78	–	–	–	–
Cc1cc(-c2c(C)[nH]n(-c3ccc(Cl)cc3)c2=O)n(-c2ccc(Cl)cc2)n1	–	–	–	–	–	·
Cc1ccc2nc3ccc(N4CCCCCCC4)nn3c(=O)c2c1	·	87	–	–	–	–
CCn1c2ccccc2c2cc(/C=N/O)ccc21	·	–	–	–	–	·
CCOC(=O)c1cccc(NC(=O)Nc2ccc(OCC)cc2)c1	·	76	–	–	–	–
SMILES	E-sel TNF inh	zVAD death inh	MDM2 E3 inh	TNF necrop inh	HSV replic up	zVAD death conf
CCOc1ccc(NC(=O)Nc2ccc3nsnc3c2)cc1	·	81	–	–	–	–
Nc1ncc(Br)cc1S(=O)(=O)NCCC(=O)N1CCN(c2ncccn2)CC1	·	92	–	–	–	–
CCC(NC(=O)CCl)c1ccc(C)cc1 (configuration not stated)	·	77	–	–	–	–
O=C(Nc1cccc(F)c1)c1ccccc1	–	–	–	–	–	·
O=C(Nc1ccc(NC(=O)c2ccccc2O)cc1)Nc1ccc(F)cc1F	·	78	–	–	–	–
COc1ccccc1C1CCN(Cc2c(C)[nH]c3ccccc23)CC1	·	76	–	–	–	–
